Test results taken from ChEMBL document CHEMBL1156752, “Phosphinic tripeptides as dual angiotensin-converting enzyme C-domain and endothelin-converting enzyme-1 inhibitors” (J Med Chem, 2010).

What was measured:
Neprilysin = Neprilysin (Homo sapiens, UniProt P08473); experiment: Inhibition of human somatic NEP
Outline: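 Human NEP (0.5 nM) preincubated 45 min with inhibitor, then Mca-Arg-Pro-Pro-Gly-Phe-Ser-Pro-Dpa-OH (5 μM, Km 2 μM) added. Run at 25 °C, pH 6.8 Hepes/NaCl/ZnCl2/Brij-35 buffer. Fluorescence increase read at ex 320/em 405 nm under initial rates. […] Ki obtained.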

[1] = biological target: T1, Endothelin-converting enzyme 1 (Homo sapiens, UniProt P42892); experiment: Inhibition of human somatic ECE1
T1 sequence (P42892 whole entry): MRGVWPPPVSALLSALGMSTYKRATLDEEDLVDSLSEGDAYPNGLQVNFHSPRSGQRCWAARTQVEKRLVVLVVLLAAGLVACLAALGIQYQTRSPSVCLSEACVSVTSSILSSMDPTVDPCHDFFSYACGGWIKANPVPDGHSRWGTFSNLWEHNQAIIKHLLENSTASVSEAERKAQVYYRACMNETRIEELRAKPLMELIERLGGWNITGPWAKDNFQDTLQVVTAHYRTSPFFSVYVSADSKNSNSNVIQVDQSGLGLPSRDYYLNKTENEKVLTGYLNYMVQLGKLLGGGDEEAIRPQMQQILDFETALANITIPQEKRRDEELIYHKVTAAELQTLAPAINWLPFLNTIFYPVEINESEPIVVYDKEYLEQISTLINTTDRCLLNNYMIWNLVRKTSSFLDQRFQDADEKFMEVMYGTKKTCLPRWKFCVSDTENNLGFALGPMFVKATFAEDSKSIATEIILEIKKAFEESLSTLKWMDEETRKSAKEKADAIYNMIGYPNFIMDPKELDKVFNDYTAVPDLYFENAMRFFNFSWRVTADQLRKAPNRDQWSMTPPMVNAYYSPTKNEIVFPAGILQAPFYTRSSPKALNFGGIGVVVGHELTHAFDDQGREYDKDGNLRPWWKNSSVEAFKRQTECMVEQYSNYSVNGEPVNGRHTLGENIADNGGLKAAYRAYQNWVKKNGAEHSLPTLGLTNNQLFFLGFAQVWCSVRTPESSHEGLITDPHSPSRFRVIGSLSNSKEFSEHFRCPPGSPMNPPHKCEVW

[2] = biological target: T2, Angiotensin-converting enzyme (Homo sapiens, UniProt P12821); experiment: Inhibition of human somatic ACE C-terminal domain
Collagenase 3 = Collagenase 3 (Homo sapiens, UniProt P45452); experiment: Inhibition of human MMP13
[3] = biological target: T2, Angiotensin-converting enzyme; experiment: Inhibition of human somatic ACE in presence of 1:100 diluted SHR rat plasma complemented with 5 uM serum albumin; type: cell-free
Outline: (§1)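 ACE (1 nM final) and inhibitor at various concentrations incubated 45 min in this plasma. Reaction started with Mca-Ala-Ser-Asp-Lys-Dpa-OH (15 μM). Fluorescence monitored. Apparent Ki derived.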

Rattus norvegicus [4] = experiment: Antihypertensive activity in spontaneously hypertensive rat assessed as mean arterial pressure at 10 mg/kg, iv; type: functional, Artery
Outline: (§2)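 Male SHR rats (250 g, 12 weeks old) anesthetized with Nesdonal (50 mg/kg ip), tracheotomized, body temperature kept at 37 °C. MAP recorded by femoral artery transducer. Inhibitor or vehicle ([…]) given as iv bolus through venous catheter after 20 min stabilization. MAP followed for 60 min, n = 6/dose.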

[5] = biological target: T2, Angiotensin-converting enzyme; experiment: Inhibition of human somatic ACE in presence of 1:50 diluted SHR rat plasma; outline: as §1
[6] = biological target: T2, Angiotensin-converting enzyme; experiment: Inhibition of human somatic ACE in presence of 1:100 diluted SHR rat plasma; type: cell-free; outline: as §1
Rattus norvegicus [7] = experiment: Antihypertensive activity in spontaneously hypertensive rat assessed as mean arterial pressure at 3 mg/kg, iv; type: functional, Artery; outline: as §2
[8] = biological target: T2, Angiotensin-converting enzyme; experiment: Inhibition of human somatic ACE in presence of buffer
Rattus norvegicus [9] = experiment: Antihypertensive activity in spontaneously hypertensive rat assessed as mean arterial pressure at 30 mg/kg, iv; type: functional, Artery; outline: as §2
[10] = biological target: T2, Angiotensin-converting enzyme; experiment: Inhibition of human somatic ACE N-terminal domain
Outline: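 Human somatic ACE (0.5 nM) preincubated 45 min with inhibitor, then Mca-Ala-Ser-Asp-Lys-Dpa-OH substrate (8 μM) added. Continuous fluorescence read at ex 320/em 405 nm under initial-rate conditions. […] Ki calculated per domain.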

Structure (SMILES) | Ki (Neprilysin) [nM] | Ki [1] [nM] | Ki [2] [nM] | Ki (Collagenase 3) [nM] | further results
O=C(N[C@@H](Cc1ccccc1)P(=O)(O)CC(Cc1ccccc1)C(=O)N[C@@H](Cc1c[nH]c2ccccc12)C(=O)O)OCc1ccccc1 (some centres undefined) | 1.4 | 1.2 | – | – | –
CS(=O)(=O)N[C@@H](CCCCN)C(=O)N[C@@H](Cc1ccccc1)P(=O)(O)CC1(C(=O)N[C@@H](Cc2c[nH]c3ccccc23)C(=O)O)CCCC1 | – | – | – | – | IC50 (Neprilysin): 90 nM; IC50 [2]: 2.5 nM
O=C(O)[C@H](Cc1ccc2c(c1)oc1ccccc12)NCP(=O)(O)O | – | – | – | – | IC50 (Neprilysin): 2300 nM
O=C(N[C@H]1CCS[C@H]2CCC[C@@H](C(=O)O)N2C1=O)[C@@H](S)Cc1ccccc1 [OMAPATRILAT] | 9 | – | 6 | – | –
O=C(N[C@@H](Cc1ccccc1)P(=O)(O)CC(Cc1cc(-c2ccccc2)no1)C(=O)N[C@@H](Cc1c[nH]c2ccccc12)C(=O)O)OCc1ccccc1 (some centres undefined) | 260 | 14 | 16 | – | –
O=C(N[C@@H](Cc1ccccc1)P(=O)(O)C[C@@H](Cc1cc(-c2ccccc2)no1)C(=O)N[C@@H](Cc1c[nH]c2ccccc12)C(=O)O)OCc1ccccc1 | 130 | 26 | 1.4 | 19 | –
O=C(N[C@@H](Cc1ccccc1)P(=O)(O)C[C@H](Cc1cc(-c2ccccc2)no1)C(=O)N[C@@H](Cc1ccc(O)cc1)C(=O)O)OCc1ccccc1 | 6700 | 14 | – | […] | Ki [3]: […]; Activity (Rattus norvegicus [4]): 132 mmHg; Ki [5]: […]; Ki [6]: […]; Activity (Rattus norvegicus [7]): 147 mmHg
O=C(N[C@@H](Cc1ccccc1)P(=O)(O)CC(Cc1ccc(-c2ccccc2)cc1)C(=O)N[C@@H](Cc1c[nH]c2ccccc12)C(=O)O)OCc1ccccc1 (some centres undefined) | 52 | > 10000 | 12 | – | –
O=C(N[C@@H](Cc1ccccc1)P(=O)(O)C[C@H](Cc1cc(-c2ccccc2)no1)C(=O)N[C@@H](Cc1c[nH]c2ccccc12)C(=O)O)OCc1ccccc1 | 1850 | 8 | 36 | 1200 | Ki [8]: 36 nM; Activity (Rattus norvegicus [9]): 96 mmHg; Ki [3]: 1510 nM; Activity (Rattus norvegicus [4]): 148 mmHg; Ki [5]: 1520 nM; Ki [6]: 500 nM
O=C(N[C@@H](Cc1ccccc1)P(=O)(O)CC(Cc1cc(-c2ccccc2)no1)C(=O)N[C@@H](Cc1ccccc1)C(=O)O)OCc1ccccc1 (single isomer, unassigned) | > 10000 | 7.7 | 3.8 | > 10000 | Ki [8]: 3.8 nM; Ki [3]: 110 nM; Ki [5]: 340 nM; Ki [6]: 32 nM
O=C(N[C@@H](Cc1ccccc1)P(=O)(O)CC(CC1CC(c2ccccc2)=NO1)C(=O)N[C@@H](Cc1c[nH]c2ccccc12)C(=O)O)OCc1ccccc1 (some centres undefined) | 2500 | 910 | 13 | – | –
O=C(N[C@@H](Cc1ccccc1)P(=O)(O)C1CCC[C@H]1C(=O)N[C@@H](Cc1c[nH]c2ccccc12)C(=O)O)OCc1ccccc1 (single isomer, unassigned) | > 50000 | > 50000 | 3 | – | Ki [10]: 2500 nM
O=C(N[C@@H](Cc1ccccc1)P(=O)(O)C[C@@H](Cc1cc(-c2ccccc2)no1)C(=O)N[C@@H](Cc1ccccc1)C(=O)O)OCc1ccccc1 | 68 | 240 | 0.4 | 30 | –
O=C(N[C@@H](Cc1ccccc1)P(=O)(O)CC(CC1CC(c2ccc(-c3ccccc3)cc2)=NO1)C(=O)N[C@@H](Cc1c[nH]c2ccccc12)C(=O)O)OCc1ccccc1 (some centres undefined) | > 10000 | > 10000 | 25 | – | –
C[C@H](NC(=O)C(CC1CC(c2ccccc2)=NO1)CP(=O)(O)[C@H](Cc1ccccc1)NC(=O)OCc1ccccc1)C(=O)O (some centres undefined) | 85 | 2100 | 5 | – | –
O=C(N[C@@H](Cc1ccccc1)P(=O)(O)C[C@@H](Cc1cc(-c2ccccc2)no1)C(=O)N[C@@H](Cc1ccc(O)cc1)C(=O)O)OCc1ccccc1 | – | – | – | 24 | –
O=C(N[C@@H](Cc1ccccc1)P(=O)(O)CC(CC1CC(c2ccc(C(F)(F)F)cc2)=NO1)C(=O)N[C@@H](Cc1c[nH]c2ccccc12)C(=O)O)OCc1ccccc1 (some centres undefined) | > 5000 | > 5000 | 20 | – | –
